What was measured:
[1] = target: Platelet-derived growth factor receptor beta (Homo sapiens, UniProt P09619); test: Inhibition of PDGFRbeta (unknown origin) using poly (Glu, Tyr) 4:1 after 30 mins by HTRF assay
How it was run: (§1)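 HTRF assay using purified tyrosine kinase proteins in 50 mM HEPES pH 7.0 with DTT, MgCl2, MnCl2 and 0.1% NaN3. The substrate was poly(Glu,Tyr) 4:1 at 20 µg/mL, and ATP was added as a 10 mM solution. Compounds were diluted in 1% DMSO. Reactions ran 30 min at 25 °C and were stopped with Streptavidin-XL665 and Tk antibody cryptate.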

[2] = Cytotoxicity against human U87MG cells after 72 hrs by MTT assay; format: functional, cell-based, U-87MG ATCC; details: U-87 MG
How it was run: (§2)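 Cells were grown in MEM with 10% FBS and seeded at about 4×10^3 cells per well, then held 24 h at 37 °C in 5% CO2. Compounds were added and the cells cultured 72 h. MTT was added to 5 µg/mL final for 4 h at 37 °C, and the formazan was dissolved in DMSO. IC50 is the mean of three determinations.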

[3] = Cytotoxicity against human MKN45 cells after 72 hrs by MTT assay; details: MKN-45, 72 h
[4] = system: A549; test: Ratio of foretinib IC50 to compound IC50 for human A549 cells after 72 hrs by MTT assay; format: functional
[5] = system: U-87 MG; test: Ratio of foretinib IC50 to compound IC50 for human U87MG cells after 72 hrs by MTT assay; format: functional, U-87MG ATCC
[6] = Ratio of foretinib IC50 to compound IC50 for human H460 cells after 72 hrs by MTT assay; format: functional
[7] = target: Epidermal growth factor receptor (Homo sapiens, UniProt P00533); test: Inhibition of EGFR (unknown origin) using poly (Glu, Tyr) 4:1 after 30 mins by HTRF assay; how it was run: as §1
[8] = target: Mast/stem cell growth factor receptor Kit (Homo sapiens, UniProt P10721); test: Inhibition of c-Kit (unknown origin) using poly (Glu, Tyr) 4:1 after 30 mins by HTRF assay; how it was run: as §1
[9] = system: HT-29; test: Cytotoxicity against human HT-29 cells after 72 hrs by MTT assay; details: HT-29, 72 h
[10] = target: Vascular endothelial growth factor receptor 2 (Homo sapiens, UniProt P35968); test: Inhibition of VEGFR2 (unknown origin) using poly (Glu, Tyr) 4:1 after 30 mins by HTRF assay; how it was run: as §1
[11] = target: Hepatocyte growth factor receptor (Homo sapiens, UniProt P08581); test: Inhibition of c-Met (unknown origin) using poly (Glu, Tyr) 4:1 after 30 mins by HTRF assay
[12] = Cytotoxicity against human H460 cells after 72 hrs by MTT assay; details: NCI-H460, 72 h
[13] = system: HT-29; test: Ratio of foretinib IC50 to compound IC50 for human HT-29 cells after 72 hrs by MTT assay; format: functional
[14] = system: A549; test: Cytotoxicity against human A549 cells after 72 hrs by MTT assay; format: functional, cell-based; details: A549, 72 h; how it was run: as §2
[15] = target: T1, Receptor-type tyrosine-protein kinase FLT3 (Homo sapiens, UniProt P36888); test: Inhibition of Flt-3 (unknown origin) using poly (Glu, Tyr) 4:1 after 30 mins by HTRF assay; how it was run: as §1
T1 sequence (P36888 whole entry): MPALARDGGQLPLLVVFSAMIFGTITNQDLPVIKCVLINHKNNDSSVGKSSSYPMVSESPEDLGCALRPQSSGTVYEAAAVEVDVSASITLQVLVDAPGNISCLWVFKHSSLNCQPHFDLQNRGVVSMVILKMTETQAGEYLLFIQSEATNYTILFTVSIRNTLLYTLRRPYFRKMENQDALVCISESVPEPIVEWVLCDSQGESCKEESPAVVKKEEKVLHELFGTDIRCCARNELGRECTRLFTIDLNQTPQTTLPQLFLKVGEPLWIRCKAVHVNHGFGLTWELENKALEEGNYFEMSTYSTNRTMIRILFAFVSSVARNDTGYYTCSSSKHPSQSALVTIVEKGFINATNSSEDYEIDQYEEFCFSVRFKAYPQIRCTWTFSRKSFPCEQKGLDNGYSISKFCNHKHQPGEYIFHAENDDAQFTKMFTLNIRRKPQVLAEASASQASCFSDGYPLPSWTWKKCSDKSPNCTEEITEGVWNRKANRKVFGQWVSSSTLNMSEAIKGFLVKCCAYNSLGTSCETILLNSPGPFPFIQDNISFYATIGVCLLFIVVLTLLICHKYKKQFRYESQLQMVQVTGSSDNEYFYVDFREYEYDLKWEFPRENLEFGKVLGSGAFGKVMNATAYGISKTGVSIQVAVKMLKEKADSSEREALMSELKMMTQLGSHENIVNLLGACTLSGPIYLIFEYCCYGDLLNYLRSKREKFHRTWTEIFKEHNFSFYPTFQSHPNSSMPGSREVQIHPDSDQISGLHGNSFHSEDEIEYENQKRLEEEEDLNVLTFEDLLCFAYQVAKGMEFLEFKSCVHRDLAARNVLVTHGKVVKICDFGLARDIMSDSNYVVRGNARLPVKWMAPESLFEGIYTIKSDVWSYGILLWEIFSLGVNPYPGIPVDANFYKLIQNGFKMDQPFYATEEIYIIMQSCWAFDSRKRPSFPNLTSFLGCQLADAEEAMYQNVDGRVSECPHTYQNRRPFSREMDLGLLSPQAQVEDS

SMILES	IC50 [1] [nM]	IC50 [2] [nM]	IC50 [3] [nM]	Ratio IC50 [4]	Ratio IC50 [5]	Ratio IC50 [6]	IC50 [7] [nM]	IC50 [8] [nM]	IC50 [9] [nM]	IC50 [10] [nM]	IC50 [11] [nM]	IC50 [12] [nM]	Ratio IC50 [13]	IC50 [14] [nM]	IC50 [15] [nM]
COc1cc2c(Oc3ccc(N/C=C4\C(=O)NC(=O)N(c5ccc(C)cc5)C4=O)cc3F)ccnc2cc1OCCCN1CCCC1	531	640	57	1.8	1.7	3.7	> 100000	652	130	384	1.15	51	1.2	72	496
COc1cc2c(Oc3ccc(N/C=C4\C(=O)NC(=O)N(c5ccc(F)c(Cl)c5)C4=O)cc3F)ccnc2cc1OCCCN1CCOCC1		580	110						280		5.14	120		270	
COc1cc2c(Oc3ccc(N/C=C4\C(=O)NC(=O)N(c5ccccc5)C4=O)cc3F)ccnc2cc1OCCCN1CCCCC1		1300	280						160		4.31	220		510	
COc1cc(N2C(=O)NC(=O)/C(=C\Nc3ccc(Oc4ccnc5cc(OCCCN6CCCC6)c(OC)cc45)c(F)c3)C2=O)c(OC)cc1Cl		2800	350						9400		16.8	710		380	
COc1cc2c(Oc3ccc(N/C=C4\C(=O)NC(=O)N(c5ccc(F)c(Cl)c5)C4=O)cc3F)ccnc2cc1OCCCN1CCCC1		680	72						190		2.38	54		190	
COc1cc(N2C(=O)NC(=O)/C(=C\Nc3ccc(Oc4ccnc5cc(OCCCN6CCC(C)CC6)c(OC)cc45)c(F)c3)C2=O)c(OC)cc1Cl		3400	460						630		19.2	570		640	
COc1cc2c(Oc3ccc(N/C=C4\C(=O)NC(=O)N(c5ccccc5)C4=O)cc3F)ccnc2cc1OCCCN1CCC(C)CC1		1420	46						280		3.84	170		390	
COc1cc2c(Oc3ccc(N/C=C4\C(=O)NC(=O)N(c5ccc(F)c(Cl)c5)C4=O)cc3F)ccnc2cc1OCCCN1CCN(C)CC1		750	66						150		3.15	76		310	
COc1cc2c(Oc3ccc(N/C=C4\C(=O)NC(=O)N(c5ccc(F)c(Cl)c5)C4=O)cc3F)ccnc2cc1OCCCN1CCCCC1		1000	40						200		3.15	80		180	
